For 36 sequences, folding enthalpy and Tm results are on record in the array DNA melting data of Ke et al. (doi:10.1101/2024.01.08.574731).

Data set [1] is described as follows: folding enthalpy; higher = less favourable; fluorescence melt of hairpins on a sequencing array, two-state fit. Conditions: sodium 0.088 M. A digest of the protocol:
(§1)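 Cy3 fluorescence of library hairpins on a sequenced MiSeq flow cell, with annealed Cy3 and quencher oligos, was imaged in 50 mM Na-HEPES pH 8.0, 25 mM NaCl in 2.5 °C steps up to 60 °C. Signals were normalised to pre-quench Cy3 and to control variants. Melting temperature and folding enthalpy came from bootstrapped two-state fits, inverse-variance combined over four replicates. Fitted temperatures were raised by 9.35 °C to match UV melts.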

The nature of data set [2]: melting temperature; fluorescence melt of hairpins on a sequencing array, two-state fit, raised by 9.35 °C to match UV melts. To be noted: sodium 0.088 M. In a few lines:
as §1

As for GGGTCGCGAAAGCGCCCC (((.(((....))).))), the folding enthalpy in data set [1] was -18.6 kcal/mol. The Tm in data set [2] worked out at 66.8 °C.

For the sequence GGGTCGGGAAACTGGCCC (((.(.(....).).))), in data set [1], the folding enthalpy was -35.8 kcal/mol. Further, the Tm in data set [2] stood at 50.6 °C.

Take GGGTCTCCGAAAGGACCC (((..(((....)))))): the folding enthalpy in data set [1] was -26.5 kcal/mol. Further, in data set [2], the Tm worked out at 51.4 °C.

Turning to GGGTCTGGAAACAGACCC (((((((....))))))), the folding enthalpy in data set [1] is -36.1 kcal/mol. Also, in data set [2], the Tm was 68.8 °C.

In the case of GGGTCTGGAAACAGGCCC (((.(((....))).))), the folding enthalpy in data set [1] is -46.8 kcal/mol. Besides, in data set [2], the Tm was 59.8 °C.

In the case of GGGTGACGAAAGTCCCC (((.(((....)))))), in data set [1], the folding enthalpy was -34.9 kcal/mol. Moreover, in data set [2], the Tm was 58.4 °C.

GGGTGAGGAAACTCACCC (((((((....))))))): the folding enthalpy in data set [1] is -33.8 kcal/mol. Further, in data set [2], the Tm was determined as 68.6 °C.

Turning to GGGTGAGGAAACTCATCC ((.((((....)))).)), the folding enthalpy in data set [1] was -43.1 kcal/mol. Besides, the Tm in data set [2] was determined as 49.2 °C.

For the sequence GGGTGAGGAAACTCGTCC ((..(((....)))..)), the folding enthalpy in data set [1] is -28.5 kcal/mol. Besides, the Tm in data set [2] came out at 34.3 °C.

In the case of GGGTGATCGAAAGATCCC (((..(((....)))))), the folding enthalpy in data set [1] is -19 kcal/mol. In addition, the Tm in data set [2] amounted to 50.2 °C.

As to GGGTGCCCGAAAGGGCCC (((..(((....)))))), in data set [1], the folding enthalpy is -11.6 kcal/mol. The Tm in data set [2] was found to be 55.5 °C.

As to GGGTGCGAAAGCAATCCC ((((((....)))..))), the folding enthalpy in data set [1] was -21.8 kcal/mol. Further, the Tm in data set [2] stood at 50.6 °C.

Turning to GGGTGCGAAAGCATCCC ((((((....))).))), the folding enthalpy in data set [1] was -18.5 kcal/mol. Moreover, the Tm in data set [2] turned out to be 65.2 °C.

In the case of GGGTGCGAAAGCATTCCC ((((((....)))..))), in data set [1], the folding enthalpy was -17.4 kcal/mol. Moreover, the Tm in data set [2] was 46.9 °C.

Turning to GGGTGGCCGAAAGGCCCC (((..(((....)))))), the folding enthalpy in data set [1] is -11.8 kcal/mol. The Tm in data set [2] amounted to 54.2 °C.

GGGTGGCGAAAGCCCCC (((.(((....)))))): the folding enthalpy in data set [1] is -17.3 kcal/mol. For the same sequence, in data set [2], the Tm came out at 66.9 °C.

In the case of GGGTGGCGAAAGCCTCCC (((.(((....))).))), the folding enthalpy in data set [1] is -28 kcal/mol. In data set [2], the Tm came to 66.2 °C.

Take GGGTGGGAAACCACCC ((((((....)))))): the folding enthalpy in data set [1] is -29.6 kcal/mol. In addition, the Tm in data set [2] was determined as 68.2 °C.

Regarding GGGTGTACGAAAGTACCC (((..(((....)))))), in data set [1], the folding enthalpy is -23.1 kcal/mol. Besides, the Tm in data set [2] turned out to be 53.3 °C.

In the case of GGGTGTGGAAACGCATCC ((.((.(....).)).)), the folding enthalpy in data set [1] was -26.3 kcal/mol. In addition, in data set [2], the Tm was found to be 41.3 °C.

As for GGGTGTGGAAACGTACCC ((((..(....)..)))), the folding enthalpy in data set [1] is -28.7 kcal/mol. In addition, the Tm in data set [2] was 45.5 °C.

As to GGGTTACGAAAGTACCC (((.(((....)))))), the folding enthalpy in data set [1] was -31.5 kcal/mol. Besides, the Tm in data set [2] was 54.3 °C.

Take GGGTTACGAAAGTATCCC (((.(((....))).))): the folding enthalpy in data set [1] is -43.4 kcal/mol. Further, the Tm in data set [2] was determined as 51.4 °C.

For the sequence GGGTTAGGAAACTGACCC ((((.((....)).)))), the folding enthalpy in data set [1] is -34.6 kcal/mol. For the same sequence, the Tm in data set [2] amounted to 50 °C.

On to GGGTTCGAAAGAACTCCC ((((((....)))..))), for which the folding enthalpy in data set [1] is -13.5 kcal/mol. Moreover, the Tm in data set [2] worked out at 46.5 °C.

As to GGGTTCGAAAGAAGCCCC ((((((....)))..))), the folding enthalpy in data set [1] is -20.9 kcal/mol. In addition, in data set [2], the Tm stood at 55.3 °C.

For GGGTTTACGAAAGTACCC (((..(((....)))))), the folding enthalpy in data set [1] was -24.2 kcal/mol. The Tm in data set [2] came out at 41.2 °C.

Consider GGGTTTCGAAAGAACCC (((.(((....)))))), for which, in data set [1], the folding enthalpy is -38 kcal/mol. For the same sequence, the Tm in data set [2] turned out to be 51.2 °C.

GGGTTTGCGAAAGCACCC (((..(((....)))))): the folding enthalpy in data set [1] is -18.9 kcal/mol. The Tm in data set [2] came out at 47.3 °C.

On to GGGTTTGGAAACAAACCC (((((((....))))))), for which the folding enthalpy in data set [1] is -39.6 kcal/mol. Further, the Tm in data set [2] was 66.8 °C.

As for GGGTTTGGAAACAAGTCC ((..(((....)))..)), the folding enthalpy in data set [1] is -22.3 kcal/mol. The Tm in data set [2] was determined as 30.4 °C.

As for GGGTTTGGAAACAGACCC ((((.((....)).)))), the folding enthalpy in data set [1] was -39.9 kcal/mol. The Tm in data set [2] was 48.8 °C.

GGGTTTGGAAACAGATCC ((.(.((....)).).)): the folding enthalpy in data set [1] is -13 kcal/mol. The Tm in data set [2] worked out at 29.9 °C.

Turning to GGGTTTGGAAACGAACCC (((((.(....).))))), in data set [1], the folding enthalpy is -59.2 kcal/mol. For the same sequence, the Tm in data set [2] worked out at 52.3 °C.

As to GGGTTTGGAAACGAACTC (.(((.(....).))).), the folding enthalpy in data set [1] is -24 kcal/mol. The Tm in data set [2] turned out to be 32.4 °C.

On to GGTAAAACGAAAGTTACC (((..(((....)))))), for which, in data set [1], the folding enthalpy is -19.1 kcal/mol. For the same sequence, the Tm in data set [2] came to 37.3 °C.
